# Where two headings read alike, the source gives them in different places.
# What was measured:
# [1] = Stability control without microsomes; type: physicochemical; conditions: microsomes replaced with PBS, percentage remaining relative to t0
# [2] = Mouse liver microsome stability assay; type: in vitro ADME; conditions: percentage remaining relative to t0
# [3] = Hydrolytic stability in PBS; type: physicochemical; conditions: pH 7.4, t1/2 in PBS, PBS pH 7.4, 37 °C
# [4] = Assessment of hematological toxicity; type: in vivo, mouse; conditions: single IV dose 125 mg/kg, 7 days post-treatment
# Outline: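 Mice received a single IV dose of 125 mg/kg test compound. Whole blood was collected 7 days post-dose and a complete blood count run per mouse (total WBC, lymphocytes, neutrophils). Four mice per cohort; error is SEM. Groups were compared with control by two-tailed two-sample Student's t test assuming equal variance.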
# U87 cells = test: O6-methyldeoxyguanosine quantitation; type: cell-based, human; conditions: 100 or 1000 μM, 8 h
# Outline: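 U87 cells were treated with 100 or 1000 μM test compound for 8 h. Genomic DNA was isolated, quantified and hydrolysed to deoxyribonucleosides. O6-methyldeoxyguanosine was quantitated by LC-MS/MS and expressed per 10 μg DNA.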
# [5] = cited from earlier work
# [6] = in vivo blood-brain barrier permeability; conditions: CD-1 IGS, mouse, brain and serum, iv, 25 mg/kg
# human GBM cell lines = test: Panel of human GBM cell lines, viability; type: cell-based
Compound,"stability (2 h, no microsomes) [1] [%]","stability (2 h, microsomes) [2] [%]",further results
Cn1nnc2c(Cl)ncn2c1=O [Compound 19],91 ± 1,91 ± 3,
Cn1nnc2c(-c3ccccc3)ncn2c1=O [Compound 23],103 ± 5,44 ± 2,
Cc1ncn2c(=O)n(C)nnc12 [Compound 14],,,half-life [3]: 40 h
CCCCN(CCCC)C(=O)c1ncn2c(=O)n(C)nnc12 [Compound 7],98 ± 3,1 ± 1,
CCN(CC)C(=O)c1ncn2c(=O)n(C)nnc12 [Compound 6],95 ± 2,81 ± 1,
"Cn1nnc2c(C(N)=O)ncn2c1=O [TMZ, temozolomide]",86 ± 4,87 ± 6,myelosuppression / white blood cell count [4]: white blood cell (WBC) depletion relative to control mice; concentration of O6-methylated deoxyguanosine (U87 cells): Dose dependent increases; half-life in humans ([5]; humans): ~2 h; half-life in vivo and in aqueous solutions in vitro ([5]; in vivo and in aqueous solutions in vitro): ~2 h; Kp at 5 min [6]: 0.23 ± 0.03; IC50 (human GBM cell lines; read-out: IC50 in cell lines with negligible MGMT expression): ≤ 50 µM; IC50 (human GBM cell lines; read-out: IC50 in cell lines with significant MGMT expression): > 300 µM
